Drawing on ChEMBL document CHEMBL2331272, “Bromotyrosine alkaloids from the Australian marine sponge Pseudoceratina verrucosa” (J Nat Prod, 2013), this text covers IC50 and inhibition for five compounds.

Test [1] deals with NFF. Put plainly: Cytotoxicity against human NFF cells assessed as inhibition of cell viability after 72 hrs by alamar blue assay. In kind it is functional, cell-based. The method, boiled down: (§1)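 NFF fibroblasts grown in DMEM with 10% FBS and penicillin/streptomycin, 37 °C, 5% CO2; 1000 cells/well seeded and adhered overnight. Compounds tested in ten-point series, final 100 μM to 3 nM, 1% DMSO, triplicate wells; 72 h incubation. Readout by Alamar blue (10% final), ex 535/em 590 nm. IC50 by nonlinear regression; IC50 or % inhibition at 100 μM as mean SD, two independent experiments.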
On the technique in general: Alamar Blue is a resazurin reagent that responds to reducing activity.

In test [2] the test system is HeLa. Briefly: Cytotoxicity against human HeLa cells assessed as inhibition of cell viability after 72 hrs by alamar blue assay. In kind it is functional, cell-based. The method, boiled down:
(§2)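 HeLa and PC3 cells grown in RPMI with 10% FBS and penicillin/streptomycin, 37 °C, 5% CO2; 1000 cells/well adhered overnight. Ten-point dilutions, final 100 μM to 3 nM, 1% DMSO, triplicate; 72 h exposure. Alamar blue added (10% final), fluorescence ex 535/em 590 nm. IC50 by nonlinear regression; IC50 or % inhibition at 100 μM as mean SD of two independent experiments.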

The subject of test [3] is PC-3. Put plainly: Cytotoxicity against human PC3 cells assessed as inhibition of cell viability after 72 hrs by alamar blue assay. In kind it is functional, cell-based. The note with it: PC-3, 72 h. The method, boiled down:
as §2

The subject of test [4] is HeLa. Briefly: Cytotoxicity against human HeLa cells assessed as inhibition of cell viability at 100 uM after 72 hrs by alamar blue assay. In kind it is functional. The method, boiled down: as §2
Test [5] deals with NFF. Briefly: Cytotoxicity against human NFF cells assessed as inhibition of cell viability at 100 uM after 72 hrs by alamar blue assay. Format: functional. The method, boiled down:
as §1

Test [6] deals with PC-3. Briefly: Cytotoxicity against human PC3 cells assessed as inhibition of cell viability at 100 uM after 72 hrs by alamar blue assay. Format: functional. To be noted: PC-3, 72 h. The method, boiled down: as §2

pIC50: −log10 of the molar value.

For the compound `COc1ccc(C/C(=N\O)C(=O)NC[C@@H](O)c2cc(Br)c(OCCCN(C)C)c(Br)c2)cc1Br`, the pIC50 (commonly −log10 of the IC50, conventionally taken in molar units) was 4.80 in test [1], 4.72 in test [2] and 5.31 in test [3].
On to `COC1=C(Br)[C@H](O)[C@@]2(C=C1Br)CC(C(=O)NCC(O)c1cc(Br)c(OC[C@H](O)CNC(=O)C3=NO[C@]4(C=C(Br)C(OC)=C(Br)[C@@H]4O)C3)c(Br)c1)=NO2` (stereo not given in full) [FOSTULARIN 3], for which the figures for the inhibition at 100 µM in test [4], in test [5] and in test [6] were 46%, 48% and 60%, respectively.
As for `COC1=C(Br)[C@H](O)[C@@]2(C=C1Br)CC(C(=O)NCC(O)c1cc(Br)c(OC[C@H]3CNC(=O)O3)c(Br)c1)=NO2` (stereo not given in full) [FOSTULARIN 2], the inhibition – broadly, how much of the control response was suppressed – at 100 µM turned out to be 68% in test [5] and 73% in test [6]. For the same compound, the pIC50 in test [2] is 4.40.
For `CN(C)CCCOc1c(Br)cc([C@H]2CNC(=O)O2)cc1Br`, the values for the inhibition at 100 µM in test [4], in test [5] and in test [6] were 44%, 29% and 35%, respectively.
The like results for `COC1=C(Br)[C@H](O)[C@@]2(C=C1Br)CC(C(=O)NCCCc1cnc(N)[nH]1)=NO2` [AEROPHOBIN 2] were, in that order, 20%, 25% and 66%.
